Measured values gathered from unrelated publications.
Compare with care: the assays were run in different laboratories.
PKN1: Serine/threonine-protein kinase N1 (PKN1, Homo sapiens, UniProt Q16512)
PIK3C2G: Phosphatidylinositol 3-kinase C2 domain-containing subunit gamma (PIK3C2G, Homo sapiens, UniProt O75747)

| Compound | target | test | setting | quantity | result |
| --- | --- | --- | --- | --- | --- |
| N#C/C(=C\c1ccc(O)c(O)c1)C(N)=S | PKN1 | enzyme activity, inhibitor | 1 µM | activity vs control | 69% |
| CN1CCC(C(c2ccccc2)c2ccccc2)CC1 | Histamine H1 receptor (HRH1, Homo sapiens, UniProt P35367) | binding |  | koff | 0.133 s⁻¹ |
| COc1ncccc1-c1cnn2ccc(N3CCN(C(=O)OC(C)C)CC3)nc12 | PIK3C2G | binding, competition with immobilised ligand | 1 µM | remaining binding | 94% |
| CN1CC[C@]2(C)c3cc(OC(=O)Nc4ccccc4)ccc3N(C)[C@H]12 | Muscarinic acetylcholine receptor M4 (CHRM4, Homo sapiens, UniProt P08173) | ligand displacement, radioligand | 10 µM | inhibition | 0% |
| Cc1nn(C)cc1-c1nc2c(N3CCN(Cc4ccc(Cl)cc4)CC3)c(Cl)cnc2[nH]1 | Cyclin-dependent kinase 18 (CDK18, Homo sapiens, UniProt Q07002) | binding, competition with immobilised ligand | 1 µM | remaining binding | 100% |
| CN(C)C(=O)COC(=O)Cc1ccc(OC(=O)c2ccc(NC(=N)N)cc2)cc1 | Cathepsin L2 (CTSV, Homo sapiens, UniProt O60911) | enzyme activity, inhibitor | 10 µM | inhibition | 1% |
| COc1ccc2c(c1)/C(=C/c1cnc[nH]1)C(=O)N2 | PKN1 | enzyme activity, inhibitor | 1 µM | activity vs control | 55% |
| Nc1ncc(-c2nc(N3CCOCC3)nc(N3CCOCC3)n2)c(C(F)F)n1 | PIK3C2G | binding, competition with immobilised ligand | 10 µM | remaining binding | 0.75% |
| COC[C@H]1OC(=O)c2coc3c2[C@@]1(C)C1=C(C3=O)[C@@H]2CCC(=O)[C@@]2(C)C[C@H]1OC(C)=O | PKN1 | enzyme activity, inhibitor | 1 µM | activity vs control | 111% |
| CCOC(=O)c1ccc(OC(=O)CCCCCNC(=N)N)cc1 | Matrix metalloproteinase-9 (MMP9, Homo sapiens, UniProt P14780, Q279R) | enzyme activity, inhibitor | 10 µM | inhibition | 13% |
